Compound activity from PubChem BioAssay.
SUMO Mot1 rescue – yeast Mot1-301 growth rescue at high temperature, primary screen, SUMOylation pathway inhibitor project, S. cerevisiae, ATP luminescence, 38.5C | S. cerevisiae Mot1-301 growth rescue; percent above DMSO median, 100 means doubled | growth rescue, % at 18.8 µM | hit rate 1% among 320,000;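 active = every valid replicate shows activation above 250% relative to neutral control wells; inactive = the rest, any valid replicate at or below 250%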;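 note: OY570 slx delta 5 strain wells were the positive control but not used for scaling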
IMP-1 inh – IMP-1 metallo-beta-lactamase inhibitors, primary screen, biochemical, epi-absorbance readout, Pseudomonas aeruginosa enzyme. metallo-beta-lactamase IMP-1 (Pseudomonas aeruginosa). purified IMP-1, nitrocefin hydrolysis, epi-absorbance fluorescence. inhibition, % at 5.6 µM. hit rate 0.45% among 290,000. AID 1556, 2009;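 active = inhibition above the mean plus 3 SD of all compounds in the same screening run, cut at about 4.5% in these data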;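 note: 0% = IMP-1 with DMSO and 100% = DMSO wells lacking enzyme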
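system = purified recombinant IMP-1 beta-lactamase | amount = 0.2 nM IMP-1, as dispensed | medium = HEPES buffer pH 7.1 with ZnSO4 and Brij 35 | times = 25 °C, 15 min preincubation, 25 min reaction | detection = plate fluorescence quenching by hydrolysis product, ex 480/em 530 nm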
VIM-2 inh – VIM-2 metallo-beta-lactamase inhibitors, primary screen, biochemical, epi-absorbance readout, Pseudomonas aeruginosa enzyme. inhibition, % at 5.6 µM. hit rate 0.89% among 290,000. purified VIM-2, nitrocefin hydrolysis, epi-absorbance fluorescence;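 active = inhibition above the mean of all tested compounds plus 3 SD, cutoff set per screening run, cut at about 7.5% in these data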;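 note: red hydrolysis product quenches plate fluorescence so inhibitors raise well fluorescence; 0% = enzyme with DMSO and 100% = DMSO without enzyme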
UBC9 SUMO inh – inhibitors of in vitro SUMOylation cascade, primary screen, biochemical, HTRF, uHTS. hit rate 0.36% among 290,000. AID 2006, 2009. inhibition, % at 35 µM. SUMO-conjugating enzyme UBC9 (Homo sapiens), P63279. HTRF SUMOylation assay, SAE1/SAE2 + UBC9; in the data active = inhibition above about 50%, passing the limit was not always enough; inconclusive = no clear call, values can overlap the other calls
Target sequence (P63279 whole entry, looked up): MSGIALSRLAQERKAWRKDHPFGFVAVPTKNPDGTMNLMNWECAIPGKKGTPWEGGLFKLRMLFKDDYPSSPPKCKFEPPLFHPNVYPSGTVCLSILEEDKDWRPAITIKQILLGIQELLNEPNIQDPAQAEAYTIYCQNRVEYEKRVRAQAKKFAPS
NALP1 yeast inh – NALP1 inflammasome inhibitors in reconstituted yeast, colorimetric, S. cerevisiae, triplicate retest; AID 2071, 2009; inhibition, % at 10 µM; hit rate 0.61% among 280,000; S. cerevisiae NALP1/ASC/caspase-1 growth, X-gal OD620, 72 h; in the data active = inhibition mostly above about 24%, no sharp cut-off; inactive = mostly below about 32%
FID counter – compounds displacing fluorescent DNA intercalator, primary screen, artefact control for HCV NS3 helicase inhibitor project, biochemical, FID fluorescence | hit rate 0.17% among 290,000 | DNA fluorescent intercalator displacement | AID 1845, 2009 | inhibition, % at 7.9 µM; in the data active = inhibition above about 37%;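 note: 0% = vehicle and 100% = reference compound; higher means more ethidium bromide displaced from hairpin DNA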
VIM-2 inh confirm – P. aeruginosa VIM-2 enzyme inhibition – biochemical, epi-absorbance, HTS, confirmation; purified VIM-2 enzyme, nitrocefin absorbance; hit rate 73% among 200; inhibition, % at 5.6 µM; shares compounds with IMP-1 inh; in the data active = inhibition above about 8%;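 note: 0% = enzyme with vehicle and 100% = no enzyme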
TEM-1 counter – Serine beta-lactamase TEM-1 inhibition, biochemical epi-absorbance counter-screen for IMP-1/VIM-2 inhibitor program; shares compounds with IMP-1 inh; TEM-1 beta-lactamase, nitrocefin absorbance inhibition; inhibition, % at 5.6 µM; hit rate 50% among 200; AID 2184, 2009; in the data active = inhibition above about 0.66%
Target sequence (P62593 whole entry, looked up): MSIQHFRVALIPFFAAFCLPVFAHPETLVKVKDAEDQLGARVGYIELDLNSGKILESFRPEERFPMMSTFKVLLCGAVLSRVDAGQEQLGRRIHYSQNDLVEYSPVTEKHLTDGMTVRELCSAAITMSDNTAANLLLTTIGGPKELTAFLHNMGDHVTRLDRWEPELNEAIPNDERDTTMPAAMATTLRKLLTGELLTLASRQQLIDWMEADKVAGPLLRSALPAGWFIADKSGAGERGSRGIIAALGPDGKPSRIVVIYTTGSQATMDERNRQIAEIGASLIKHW
IMP-1 inh conf – IMP-1 metallo-beta-lactamase inhibitors, confirmation, biochemical, epi-absorbance, hits shared with VIM-2 screen. inhibition, % at 5.6 µM. shares compounds with IMP-1 inh. hit rate 60% among 200. purified IMP-1 enzyme, absorbance substrate hydrolysis. AID 2189, 2009; in the data active = inhibition above about 4.9%;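 note: 0% = enzyme with vehicle and 100% = vehicle without enzyme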
Yeast Mot1 SUMO – growth restoration of Mot1-301 yeast on galactose, dose response, SUMO pathway inhibitor project, whole organism, S. cerevisiae, ATP luminescence, cherry-picked samples | AID 493004, 2010 | shares compounds with SUMO Mot1 rescue | growth activity, percent, % at 42 µM | 2,300 tested, under 10 active | S. cerevisiae Mot1-301 galactose growth, 24 h; -100 = growth of slx-deleted rescue strain;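 active = Signal drops as the depositor expects, and the fitted half-maximal dose is no more than ten times the top valid tested dose; inconclusive = Poor fit, or a flat curve whose signal drops by 30% to 70%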;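 note: more negative values mean stronger growth rescue toward the control strain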
* marks the source's active call; other numbers are inactive results. Most compounds without a hit are left out; they make up all but 2.9% or so of the library.

For COc1ccc(CCNCc2sccc2C)cc1 the results were SUMO Mot1 rescue 7.1, IMP-1 inh -1.1, VIM-2 inh -1.0, UBC9 SUMO inh -4.8, NALP1 yeast inh 17.1 and FID counter -0.8.
Screening CC(C)(C)n1cc(C(=O)c2ccc3ccccc3c2O)cn1 returned SUMO Mot1 rescue -15.9, IMP-1 inh -3.5, VIM-2 inh -3.4, UBC9 SUMO inh -9.5, NALP1 yeast inh -14.1 and FID counter -4.0.
Screening COC(=O)[C@@H]1[C@@H](C(=O)OC)C2(c3ccccc3-c3ccccc32)N(c2ccc(Cl)cc2)N1C#N returned SUMO Mot1 rescue 426.6*, IMP-1 inh 0.3, VIM-2 inh -1.8, UBC9 SUMO inh 1.1, NALP1 yeast inh -5.0, FID counter -16.4 and Yeast Mot1 SUMO -0.8.
For CCC(=NCc1ccco1)c1c(O)n(C)c(=O)n(C)c1=O the results were SUMO Mot1 rescue -2.8, IMP-1 inh -2.9, VIM-2 inh -0.8, UBC9 SUMO inh 16.9 and FID counter -2.5.
`CCOc1ccc([N+](=O)[O-])cc1CNCCc1ccccc1` gave SUMO Mot1 rescue 4.3, IMP-1 inh -1.1, VIM-2 inh -2.0, UBC9 SUMO inh 5.9, NALP1 yeast inh 11.8 and FID counter 12.9.
C=C1C(O)[C@@H]2O[C@]3(CC[C@H](/C=C/C(C)[C@@H]4CC(C)=CC5(O[C@H](C[C@@](C)(O)C(=O)O)CCC5O)O4)O3)CC[C@H]2O[C@@H]1C(O)CC(C)[C@H]1OC2(CCCCO2)CCC1C (some centres undefined) was read as SUMO Mot1 rescue 887.7* and Yeast Mot1 SUMO -1.9.
For O=c1cc(C(F)(F)F)c2cc3c4c(c2o1)CCCN4CCC3 the results were SUMO Mot1 rescue 4.3, IMP-1 inh 7.8*, VIM-2 inh 8.5*, UBC9 SUMO inh 18.3, NALP1 yeast inh 18.5, FID counter -7.3, VIM-2 inh confirm 34.7*, TEM-1 counter 52.4* and IMP-1 inh conf 26.4*.
For CC(C)C/C(=N/O)c1c[nH]c2ccccc12 the results were SUMO Mot1 rescue 572.5*, IMP-1 inh -2.2, VIM-2 inh -3.5, UBC9 SUMO inh -4.9, NALP1 yeast inh 2.2, FID counter 2.8 and Yeast Mot1 SUMO 0.9.
`Cc1cc(/C=C2\C(=O)NC(=O)N(c3ccccc3F)C2=O)c(C)n1-c1cc(C(=O)O)cc(C(=O)O)c1` gave SUMO Mot1 rescue 736.9*, IMP-1 inh -1.6, VIM-2 inh -0.7, UBC9 SUMO inh 5.0, NALP1 yeast inh 7.7, FID counter -3.2 and Yeast Mot1 SUMO 0.2.
`Nc1ccc2ccc3cccc[n+]3c2c1` gave SUMO Mot1 rescue -25.8, IMP-1 inh 26.1*, VIM-2 inh 25.5*, UBC9 SUMO inh inconclusive, NALP1 yeast inh 20.2, FID counter 19.5, VIM-2 inh confirm 35.1*, TEM-1 counter 39.8* and IMP-1 inh conf 23.8*.
Screening COc1ccc(Oc2c(C)oc3cc(OC(=O)N(C)C)ccc3c2=O)cc1 returned SUMO Mot1 rescue 524.0*, IMP-1 inh -1.1, VIM-2 inh -2.6, UBC9 SUMO inh 13.2, NALP1 yeast inh 16.0, FID counter -26.8 and Yeast Mot1 SUMO -0.8.
`C=CCn1c(O)c(C(CC)=Nc2ccc(N(C)C)cc2)c(=O)[nH]c1=O` gave SUMO Mot1 rescue 13.1, IMP-1 inh -1.8, VIM-2 inh -2.0, UBC9 SUMO inh 39.5, NALP1 yeast inh 2.9 and FID counter -20.6.
`COC(=O)c1c(C)n(Cc2ccc3c(c2)OCO3)c2ccc(O)cc12` gave SUMO Mot1 rescue 696.4*, IMP-1 inh -3.0, VIM-2 inh 0.2, UBC9 SUMO inh 4.0, NALP1 yeast inh 25.9, FID counter -18.1 and Yeast Mot1 SUMO -0.5.
CC(NC(=O)Cc1cccc2ccccc12)C(=O)N1CCC(=O)CC1 (centres undefined) was read as SUMO Mot1 rescue 14.1, IMP-1 inh -3.7, VIM-2 inh -1.1, UBC9 SUMO inh 16.3, NALP1 yeast inh 16.1 and FID counter -7.2.
For COc1ccc(C2SCC(=O)Nc3c2c(=O)[nH]n3C2CCCCC2)cc1 (centres undefined) the results were SUMO Mot1 rescue 824.1*, IMP-1 inh -4.4, VIM-2 inh -2.3, UBC9 SUMO inh 8.4, NALP1 yeast inh -14.9, FID counter -6.0 and Yeast Mot1 SUMO 0.0.
Screening O=C(N/N=C1/CN2CCC1CC2)c1cc2ccccc2cc1O returned SUMO Mot1 rescue -2.8, IMP-1 inh -3.8, VIM-2 inh -2.9, UBC9 SUMO inh 8.5, NALP1 yeast inh 12.1 and FID counter -12.4.
`CCOP(=O)(OCC)c1cc(CC)ccc1O` gave SUMO Mot1 rescue active, IMP-1 inh -3.4, VIM-2 inh -3.5, UBC9 SUMO inh 3.8, NALP1 yeast inh -3.7, FID counter -2.2 and Yeast Mot1 SUMO 0.4.
For CN(C)C1(c2nnnn2CCOC(=O)Nc2ccc(Cl)cc2)CCCCC1 the results were SUMO Mot1 rescue -6.9, IMP-1 inh -2.1, VIM-2 inh -0.4, UBC9 SUMO inh -21.1, NALP1 yeast inh 0.1 and FID counter -15.8.
Screening O=[N+]([O-])c1ccc(N2CCCCCC2)c2nonc12 returned SUMO Mot1 rescue 6.3, IMP-1 inh 14.9*, VIM-2 inh 13.0*, UBC9 SUMO inh 27.6, NALP1 yeast inh -6.2, FID counter -111.5, VIM-2 inh confirm 18.8*, TEM-1 counter 22.5* and IMP-1 inh conf 15.9*.
O=C(O)c1ccccc1NC(=O)N1C[C@H]2C[C@@H](C1)c1cccc(=O)n1C2 was read as SUMO Mot1 rescue -9.6, IMP-1 inh -2.8, VIM-2 inh -2.0, UBC9 SUMO inh 16.0, NALP1 yeast inh 10.4 and FID counter 1.1.
For CCOC(=O)C1(c2ccccc2)CCN(CCC(=O)Nc2ccccc2OC)CC1 the results were SUMO Mot1 rescue 378.0*, IMP-1 inh -0.7, VIM-2 inh -2.3, UBC9 SUMO inh 5.8, NALP1 yeast inh 5.8, FID counter 2.7 and Yeast Mot1 SUMO 0.6.
